Consider 37 sequences from the array DNA melting data of Ke et al. (doi:10.1101/2024.01.08.574731).

Data set [1] is described as follows: folding enthalpy; higher = less favourable; fluorescence melt of hairpins on a sequencing array, two-state fit. Conditions: sodium 0.088 M. The procedure, abridged:
(§1)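 Cy3 fluorescence of library hairpins on a sequenced MiSeq flow cell, with annealed Cy3 and quencher oligos, was imaged in 50 mM Na-HEPES pH 8.0, 25 mM NaCl in 2.5 °C steps up to 60 °C. Signals were normalised to pre-quench Cy3 and to control variants. Melting temperature and folding enthalpy came from bootstrapped two-state fits, inverse-variance combined over four replicates. Fitted temperatures were raised by 9.35 °C to match UV melts.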

Data set [2] in a line: melting temperature; fluorescence melt of hairpins on a sequencing array, two-state fit, raised by 9.35 °C to match UV melts. The following applies: sodium 0.088 M. The procedure, abridged: as §1

Consider GGCCTGACGAAAGTCGCC (((..(((....)))))), for which the folding enthalpy in data set [1] was -16.3 kcal/mol. Moreover, in data set [2], the Tm was 44 °C.

Consider GCTTTGCGAAAGCAGCGC ((..(((....)))..)), for which the folding enthalpy in data set [1] is -16.7 kcal/mol. Besides, the Tm in data set [2] was found to be 48.6 °C.

For GTGGGGGAAACCCCAC ((((((....)))))), in data set [1], the folding enthalpy is -31.9 kcal/mol. Also, in data set [2], the Tm was 68 °C.

Consider GGCTCCGGAAACAGAGCC (((((.(....).))))), for which the folding enthalpy in data set [1] is -34 kcal/mol. Further, the Tm in data set [2] worked out at 50.5 °C.

For GCTACACGAAAGTGAAGC (((.(((....))).))), in data set [1], the folding enthalpy was -35.3 kcal/mol. The Tm in data set [2] is 54.2 °C.

Consider GATCCACTATTGGATC ((((((....)))))), for which the folding enthalpy in data set [1] was -40.9 kcal/mol. For the same sequence, the Tm in data set [2] stood at 49.8 °C.

For the sequence GGCAACGAAAGTTATGCC ((((((....)))..))), the folding enthalpy in data set [1] was -24.2 kcal/mol. The Tm in data set [2] is 46.3 °C.

Consider GCGATAATTCGC ((((....)))), for which the folding enthalpy in data set [1] is -23.5 kcal/mol. The Tm in data set [2] worked out at 48.2 °C.

Take GCCACCGAAAGGTAGGGC ((((((....)))..))): the folding enthalpy in data set [1] is -27.6 kcal/mol. In addition, the Tm in data set [2] was 52.7 °C.

As for GGTTTTCGAAAGAAGACC (((.(((....))).))), the folding enthalpy in data set [1] was -31.4 kcal/mol. The Tm in data set [2] turned out to be 48.1 °C.

As to GCCCGCGGAAACGCGGAC (.(((((....))))).), the folding enthalpy in data set [1] is -9.8 kcal/mol. Moreover, the Tm in data set [2] came out at 57 °C.

Take ACTACGAAAGTAGT (((((....))))): the folding enthalpy in data set [1] was -18.7 kcal/mol. The Tm in data set [2] was 50.9 °C.

Consider GTCCATGCGAAAGCAGAC (((..(((....)))))), for which the folding enthalpy in data set [1] is -12.9 kcal/mol. Moreover, the Tm in data set [2] was 35.3 °C.

With GTGCTGGGAAACTGGCAC ((((..(....)..)))), in data set [1], the folding enthalpy is -26.2 kcal/mol. Moreover, the Tm in data set [2] came to 49.7 °C.

Take GCAATAGGAAACTATCGC ((.((((....)))).)): the folding enthalpy in data set [1] is -18.6 kcal/mol. Moreover, the Tm in data set [2] was 33.9 °C.

For the sequence GGGTACGAAAGTAAACCC ((((((....)))..))), the folding enthalpy in data set [1] was -28.4 kcal/mol. In addition, in data set [2], the Tm came out at 47.3 °C.

With GGCGAACGAAAGTTGCC (((.(((....)))))), the folding enthalpy in data set [1] was -36.5 kcal/mol. Further, in data set [2], the Tm amounted to 56.9 °C.

On to GCAAGACGAAAGTCGTGC (((.(((....))).))), for which the folding enthalpy in data set [1] is -32.2 kcal/mol. The Tm in data set [2] worked out at 61.1 °C.

For the sequence GTTGACGAAAGTCGAAC ((((((....))).))), the folding enthalpy in data set [1] is -18.4 kcal/mol. In addition, the Tm in data set [2] was 45.4 °C.

For the sequence GAGTGTGGAAACGTACTC ((((..(....)..)))), the folding enthalpy in data set [1] was -22.9 kcal/mol. Further, the Tm in data set [2] was 35.5 °C.

For GGGCCACGAAAGTGCCC (((.(((....)))))), the folding enthalpy in data set [1] is -21.9 kcal/mol. Also, the Tm in data set [2] was 61.6 °C.

As to GCCGAACCGAAAGGTGGC (((..(((....)))))), the folding enthalpy in data set [1] is -26.4 kcal/mol. In data set [2], the Tm was 53.1 °C.

On to GAATACGAAAGTAGCTTC ((((((....)))..))), for which the folding enthalpy in data set [1] is -16.4 kcal/mol. In addition, in data set [2], the Tm worked out at 33.9 °C.

As to GATCTATACTAGATC ((((((...)))))), the folding enthalpy in data set [1] was -32.6 kcal/mol. The Tm in data set [2] came to 40.6 °C.

Regarding GATCAACGGATTGATC ((((((....)))))), the folding enthalpy in data set [1] is -28 kcal/mol. Besides, the Tm in data set [2] was 39.5 °C.

In the case of GGATGACGAAAGTCTTCC (((.(((....))).))), the folding enthalpy in data set [1] was -42.5 kcal/mol. In data set [2], the Tm is 52.9 °C.

For the sequence GACAACGAAAGTTTAGTC ((((((....)))..))), the folding enthalpy in data set [1] was -16 kcal/mol. For the same sequence, the Tm in data set [2] is 30.4 °C.

For the sequence GTAGTCCGAAAGGAGTAC (((.(((....))).))), in data set [1], the folding enthalpy was -43.5 kcal/mol. The Tm in data set [2] worked out at 54.1 °C.

With GATTACGAAAGTAATATC ((((((....)))..))), the folding enthalpy in data set [1] was -22.1 kcal/mol. Moreover, the Tm in data set [2] came to 38.6 °C.

Turning to GATCGTGCTGACGATC ((((((....)))))), the folding enthalpy in data set [1] is -36.4 kcal/mol. Besides, the Tm in data set [2] came to 55.8 °C.

For GCTATCGGAAACAATAGC (((((.(....).))))), the folding enthalpy in data set [1] is -18.3 kcal/mol. For the same sequence, the Tm in data set [2] stood at 35.1 °C.

Turning to GCCTTCGAAAGAATAGGC ((((((....)))..))), in data set [1], the folding enthalpy was -28.8 kcal/mol. In addition, the Tm in data set [2] is 44.8 °C.

As for GCGGGGTCGAAAGACCGC (((..(((....)))))), the folding enthalpy in data set [1] was -12.8 kcal/mol. Also, the Tm in data set [2] stood at 57.7 °C.

Take CGGGCGGAAACGCACCCG ((((((....)))..))): the folding enthalpy in data set [1] was -13.1 kcal/mol. For the same sequence, in data set [2], the Tm amounted to 48.8 °C.

As for GGGCGTGCGAAAGCACCC (((..(((....)))))), in data set [1], the folding enthalpy was -13 kcal/mol. The Tm in data set [2] came to 54.4 °C.

Regarding GCGCAGGCGAAAGCCCGC (((..(((....)))))), the folding enthalpy in data set [1] was -16.7 kcal/mol. The Tm in data set [2] came out at 60.1 °C.

GCTGGGCGAAAGCACTGC ((.(.((....)).).)): the folding enthalpy in data set [1] is -29.4 kcal/mol. For the same sequence, the Tm in data set [2] is 61.3 °C.
